Activity calls are given as the source filed them. The calls are words filed in the database; no cut-off is given here.
system: Trypanosoma brucei rhodesiense; assay: Antitrypanosomal activity against Trypanosoma brucei rhodesiense STIB900; format: functional, organism-based; conditions: not given

SMILES | IC50 [µM]
N=C(N)c1ccc(OCc2ccc(COc3ccc(C(=N)N)cc3)cc2)cc1 | 0.0207
CC(C)NC(=N)c1ccc(OCc2ccccc2COc2ccc(C(=N)NC(C)C)cc2)cc1 | 1.68
CC(C)NC(=N)c1ccc(OCc2cccc(COc3ccc(C(=N)NC(C)C)cc3)c2)cc1 | 0.068
CC(C)NC(=N)c1cccc(OCc2ccc(COc3cccc(C(=N)NC(C)C)c3)cc2)c1 | 1.2
c1cc(OCc2ccc(COc3cccc(C4=NCCN4)c3)cc2)cc(C2=NCCN2)c1 | 1.42
c1cc(OCc2ccccc2COc2cccc(C3=NCCN3)c2)cc(C2=NCCN2)c1 | 24.2
CC(C)NC(=N)c1ccc(OCc2ccc(COc3ccc(C(=N)NC(C)C)cc3)c3ccccc23)cc1 | 0.313
N=C(N)c1ccc(OCc2cc(COc3ccc(C(=N)N)cc3)c3ccccc3c2)cc1 | 0.325
c1cc(COc2ccc(C3=NCCN3)cc2)ccc1COc1ccc(C2=NCCN2)cc1 | 0.38
N=C(N)c1ccc(OCc2cccc(COc3ccc(C(=N)N)cc3)c2)cc1 | 0.0021
N=C(N)c1ccc(OCc2ccc(COc3ccc(C(=N)N)cc3)c3ccccc23)cc1 | 0.234

system: not listed separately; assay: Selectivity index, ratio of IC50 for rat L6 cells to IC50 for Trypanosoma brucei rhodesiense STIB900; format: toxicity, cell-based; conditions: read-out: Ratio IC50

SMILES | selectivity ratio
N=C(N)c1ccc(OCc2ccc(COc3ccc(C(=N)N)cc3)cc2)cc1 | 600
Nc1nc(N)nc(Nc2ccc([As]3SCC(CO)S3)cc2)n1 (centres undefined) [MELARSOPROL] | 1220
CC(C)NC(=N)c1ccc(OCc2ccccc2COc2ccc(C(=N)NC(C)C)cc2)cc1 | 97
CC(C)NC(=N)c1ccc(OCc2cccc(COc3ccc(C(=N)NC(C)C)cc3)c2)cc1 | > 2490
CC(C)NC(=N)c1cccc(OCc2ccc(COc3cccc(C(=N)NC(C)C)c3)cc2)c1 | 72.4
c1cc(OCc2ccc(COc3cccc(C4=NCCN4)c3)cc2)cc(C2=NCCN2)c1 | 13.9
c1cc(OCc2ccccc2COc2cccc(C3=NCCN3)c2)cc(C2=NCCN2)c1 | 2.75
CC(C)NC(=N)c1ccc(OCc2ccc(COc3ccc(C(=N)NC(C)C)cc3)c3ccccc23)cc1 | 134
N=C(N)c1ccc(OCc2cc(COc3ccc(C(=N)N)cc3)c3ccccc3c2)cc1 | 212
c1cc(COc2ccc(C3=NCCN3)cc2)ccc1COc1ccc(C2=NCCN2)cc1 | 79.5
N=C(N)c1ccc(OCc2cccc(COc3ccc(C(=N)N)cc3)c2)cc1 | 4350
N=C(N)c1ccc(OCc2ccc(COc3ccc(C(=N)N)cc3)c3ccccc23)cc1 | 121

system: Plasmodium falciparum; assay: Antimalarial activity against chloroquine-resistant Plasmodium falciparum K1; format: functional, organism-based; conditions: not given

SMILES | IC50 [µM]
N=C(N)c1ccc(OCc2ccc(COc3ccc(C(=N)N)cc3)cc2)cc1 | 0.064
CC(C)NC(=N)c1ccc(OCc2ccccc2COc2ccc(C(=N)NC(C)C)cc2)cc1 | 0.0109
CC(C)NC(=N)c1ccc(OCc2cccc(COc3ccc(C(=N)NC(C)C)cc3)c2)cc1 | 0.0036
CC(C)NC(=N)c1cccc(OCc2ccc(COc3cccc(C(=N)NC(C)C)c3)cc2)c1 | 0.0474
c1cc(OCc2ccc(COc3cccc(C4=NCCN4)c3)cc2)cc(C2=NCCN2)c1 | 0.113
c1cc(OCc2ccccc2COc2cccc(C3=NCCN3)c2)cc(C2=NCCN2)c1 | 0.362
CC(C)NC(=N)c1ccc(OCc2ccc(COc3ccc(C(=N)NC(C)C)cc3)c3ccccc23)cc1 | 0.0669
N=C(N)c1ccc(OCc2cc(COc3ccc(C(=N)N)cc3)c3ccccc3c2)cc1 | 0.0551
c1cc(COc2ccc(C3=NCCN3)cc2)ccc1COc1ccc(C2=NCCN2)cc1 | 0.018
N=C(N)c1ccc(OCc2cccc(COc3ccc(C(=N)N)cc3)c2)cc1 | 0.0256
N=C(N)c1ccc(OCc2ccc(COc3ccc(C(=N)N)cc3)c3ccccc23)cc1 | 0.126

system: not listed separately; assay: Selectivity index, ratio of IC50 for rat L6 cells to IC50 for chloroquine-resistant Plasmodium falciparum K1; format: toxicity, cell-based; conditions: read-out: Ratio IC50

SMILES | selectivity ratio
N=C(N)c1ccc(OCc2ccc(COc3ccc(C(=N)N)cc3)cc2)cc1 | 194
CC(C)NC(=N)c1ccc(OCc2ccccc2COc2ccc(C(=N)NC(C)C)cc2)cc1 | 15000
CC(C)NC(=N)c1ccc(OCc2cccc(COc3ccc(C(=N)NC(C)C)cc3)c2)cc1 | > 46900
CC(C)NC(=N)c1cccc(OCc2ccc(COc3cccc(C(=N)NC(C)C)c3)cc2)c1 | 1830
c1cc(OCc2ccc(COc3cccc(C4=NCCN4)c3)cc2)cc(C2=NCCN2)c1 | 175
c1cc(OCc2ccccc2COc2cccc(C3=NCCN3)c2)cc(C2=NCCN2)c1 | 184
CC(C)NC(=N)c1ccc(OCc2ccc(COc3ccc(C(=N)NC(C)C)cc3)c3ccccc23)cc1 | 625
N=C(N)c1ccc(OCc2cc(COc3ccc(C(=N)N)cc3)c3ccccc3c2)cc1 | 1250
c1cc(COc2ccc(C3=NCCN3)cc2)ccc1COc1ccc(C2=NCCN2)cc1 | 1680
N=C(N)c1ccc(OCc2cccc(COc3ccc(C(=N)N)cc3)c2)cc1 | 357
N=C(N)c1ccc(OCc2ccc(COc3ccc(C(=N)N)cc3)c3ccccc23)cc1 | 224

system: Leishmania donovani; assay: Antileishmanial activity against Leishmania donovani MHOM/SD/62/1S-CL2D amastigotes; format: functional, organism-based; conditions: not given
How it was run: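 IC50 taken as the average of duplicate determinations against L. donovani.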

SMILES | IC50 [µM]
N=C(N)c1ccc(OCc2ccc(COc3ccc(C(=N)N)cc3)cc2)cc1 | 1.32
CC(C)NC(=N)c1ccc(OCc2ccccc2COc2ccc(C(=N)NC(C)C)cc2)cc1 | 11.7
CC(C)NC(=N)c1ccc(OCc2cccc(COc3ccc(C(=N)NC(C)C)cc3)c2)cc1 | 7.27
CC(C)NC(=N)c1cccc(OCc2ccc(COc3cccc(C(=N)NC(C)C)c3)cc2)c1 | 14.8
c1cc(OCc2ccc(COc3cccc(C4=NCCN4)c3)cc2)cc(C2=NCCN2)c1 | > 200
c1cc(OCc2ccccc2COc2cccc(C3=NCCN3)c2)cc(C2=NCCN2)c1 | > 100
CC(C)NC(=N)c1ccc(OCc2ccc(COc3ccc(C(=N)NC(C)C)cc3)c3ccccc23)cc1 | 9.73
c1cc(COc2ccc(C3=NCCN3)cc2)ccc1COc1ccc(C2=NCCN2)cc1 | 1.9
N=C(N)c1ccc(OCc2cccc(COc3ccc(C(=N)N)cc3)c2)cc1 | 3.26

system: not listed separately; assay: Selectivity index, ratio of IC50 for rat L6 cells to IC50 for Leishmania donovani MHOM/SD/62/1S-CL2D amastigotes; format: toxicity, cell-based; conditions: read-out: Ratio IC50

SMILES | selectivity ratio
N=C(N)c1ccc(OCc2ccc(COc3ccc(C(=N)N)cc3)cc2)cc1 | 9.4
CC(C)NC(=N)c1ccc(OCc2ccccc2COc2ccc(C(=N)NC(C)C)cc2)cc1 | 14
CC(C)NC(=N)c1ccc(OCc2cccc(COc3ccc(C(=N)NC(C)C)cc3)c2)cc1 | > 23.2
CC(C)NC(=N)c1cccc(OCc2ccc(COc3cccc(C(=N)NC(C)C)c3)cc2)c1 | 5.89
c1cc(OCc2ccc(COc3cccc(C4=NCCN4)c3)cc2)cc(C2=NCCN2)c1 | < 0.099
c1cc(OCc2ccccc2COc2cccc(C3=NCCN3)c2)cc(C2=NCCN2)c1 | < 0.665
CC(C)NC(=N)c1ccc(OCc2ccc(COc3ccc(C(=N)NC(C)C)cc3)c3ccccc23)cc1 | 4.29
c1cc(COc2ccc(C3=NCCN3)cc2)ccc1COc1ccc(C2=NCCN2)cc1 | 15.9
N=C(N)c1ccc(OCc2cccc(COc3ccc(C(=N)N)cc3)c2)cc1 | 2.8

system: L6; assay: Cytotoxicity against rat L6 cells; format: cell-based; conditions: not given
How it was run: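 Rat L6 myoblasts served as the cytotoxicity measure. IC50 is the average of duplicate determinations.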

SMILES | IC50 [µM]
N=C(N)c1ccc(OCc2ccc(COc3ccc(C(=N)N)cc3)cc2)cc1 | 12.4
CC(C)NC(=N)c1ccc(OCc2ccccc2COc2ccc(C(=N)NC(C)C)cc2)cc1 | 163
CC(C)NC(=N)c1ccc(OCc2cccc(COc3ccc(C(=N)NC(C)C)cc3)c2)cc1 | > 169
CC(C)NC(=N)c1cccc(OCc2ccc(COc3cccc(C(=N)NC(C)C)c3)cc2)c1 | 87
c1cc(OCc2ccc(COc3cccc(C4=NCCN4)c3)cc2)cc(C2=NCCN2)c1 | 19.8
c1cc(OCc2ccccc2COc2cccc(C3=NCCN3)c2)cc(C2=NCCN2)c1 | 66.5
CC(C)NC(=N)c1ccc(OCc2ccc(COc3ccc(C(=N)NC(C)C)cc3)c3ccccc23)cc1 | 41.8
N=C(N)c1ccc(OCc2cc(COc3ccc(C(=N)N)cc3)c3ccccc3c2)cc1 | 68.8
c1cc(COc2ccc(C3=NCCN3)cc2)ccc1COc1ccc(C2=NCCN2)cc1 | 30.2
N=C(N)c1ccc(OCc2cccc(COc3ccc(C(=N)N)cc3)c2)cc1 | 9.14
N=C(N)c1ccc(OCc2ccc(COc3ccc(C(=N)N)cc3)c3ccccc23)cc1 | 28.3

system: Trypanosoma brucei rhodesiense; assay: Antitrypanosomal activity against Trypanosoma brucei rhodesiense STIB900 infected NMRI mouse assessed as infection cure rate at 10 mg/kg, ip dosed for 4 days; format: functional, organism-based; design: dose 10 mg/kg; conditions: not given
How it was run: (§1)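 Mice infected with T. b. rhodesiense STIB900 were dosed intraperitoneally once daily for 4 days. Outcome was scored as cured/infected animals out of groups of four, plus mean survival days post infection for mice showing parasitemia relapse.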

SMILES | Activity
CC(C)NC(=N)c1ccc(OCc2cccc(COc3ccc(C(=N)NC(C)C)cc3)c2)cc1 | Active

system: Trypanosoma brucei rhodesiense; assay: Antitrypanosomal activity against Trypanosoma brucei rhodesiense STIB900 infected NMRI mouse assessed as infection cure rate at 5 mg/kg, ip dosed for 4 days; format: functional, organism-based; design: dose 5 mg/kg; conditions: not given; how it was run: as §1

SMILES | Activity
CC(C)NC(=N)c1ccc(OCc2cccc(COc3ccc(C(=N)NC(C)C)cc3)c2)cc1 | Active

system: Trypanosoma brucei rhodesiense; assay: Antitrypanosomal activity against Trypanosoma brucei rhodesiense STIB900 infected NMRI mouse assessed as infection cure rate at 20 mg/kg, ip dosed for 4 days; format: functional, organism-based; design: dose 20 mg/kg; conditions: not given; how it was run: as §1

SMILES | Activity
N=C(N)c1ccc(OCc2ccc(COc3ccc(C(=N)N)cc3)cc2)cc1 | inactive
N=C(N)c1ccc(OCc2cc(COc3ccc(C(=N)N)cc3)c3ccccc3c2)cc1 | inactive
c1cc(COc2ccc(C3=NCCN3)cc2)ccc1COc1ccc(C2=NCCN2)cc1 | inactive
N=C(N)c1ccc(OCCCCCOc2ccc(C(=N)N)cc2)cc1 [PENTAMIDINE] | inactive

system: Trypanosoma brucei rhodesiense; assay: Antitrypanosomal activity against Trypanosoma brucei rhodesiense STIB900 infected NMRI mouse assessed as infection cure rate at 4 mg/kg, ip dosed for 4 days; format: functional, organism-based; design: dose 4 mg/kg; conditions: not given

SMILES | Activity
Nc1nc(N)nc(Nc2ccc([As]3SCC(CO)S3)cc2)n1 (centres undefined) [MELARSOPROL] | Active

system: Trypanosoma brucei rhodesiense; assay: Antitrypanosomal activity against Trypanosoma brucei rhodesiense STIB900 infected NMRI mouse assessed mean survival time at 10 mg/kg, ip dosed for 4 days; format: functional; conditions: route intraperitoneal

SMILES | Survival [days]
CC(C)NC(=N)c1ccc(OCc2cccc(COc3ccc(C(=N)NC(C)C)cc3)c2)cc1 | >60
N=C(N)c1ccc(OCc2cccc(COc3ccc(C(=N)N)cc3)c2)cc1 | >35.5

system: Trypanosoma brucei rhodesiense; assay: Antitrypanosomal activity against Trypanosoma brucei rhodesiense STIB900 infected NMRI mouse assessed mean survival time at 5 mg/kg, ip dosed for 4 days; format: functional; conditions: route intraperitoneal

SMILES | Survival [days]
CC(C)NC(=N)c1ccc(OCc2cccc(COc3ccc(C(=N)NC(C)C)cc3)c2)cc1 | >51.5

system: Trypanosoma brucei rhodesiense; assay: Antitrypanosomal activity against Trypanosoma brucei rhodesiense STIB900 infected NMRI mouse assessed mean survival time at 20 mg/kg, ip dosed for 4 days; format: functional; conditions: route intraperitoneal

SMILES | Survival [days]
N=C(N)c1ccc(OCc2ccc(COc3ccc(C(=N)N)cc3)cc2)cc1 | 32
N=C(N)c1ccc(OCc2cc(COc3ccc(C(=N)N)cc3)c3ccccc3c2)cc1 | 12
c1cc(COc2ccc(C3=NCCN3)cc2)ccc1COc1ccc(C2=NCCN2)cc1 | 15
N=C(N)c1ccc(OCCCCCOc2ccc(C(=N)N)cc2)cc1 [PENTAMIDINE] | 42.8

system: Trypanosoma brucei rhodesiense; assay: Antitrypanosomal activity against Trypanosoma brucei rhodesiense STIB900 infected NMRI mouse assessed mean survival time at 4 mg/kg, ip dosed for 4 days; format: functional; conditions: route intraperitoneal

SMILES | Survival [days]
Nc1nc(N)nc(Nc2ccc([As]3SCC(CO)S3)cc2)n1 (centres undefined) [MELARSOPROL] | >60
